The record followed here is ChEMBL document CHEMBL1139409, “Pestalachlorides A-C, antifungal metabolites from the plant endophytic fungus Pestalotiopsis adusta” (Bioorg Med Chem, 2008).

In brackets after ≈: the same amount, converted by molar mass. Some results are limits rather than exact numbers.

Holding throughout (type): functional, organism-based
One assay concerns Verticillium albo-atrum. Briefly: Antifungal activity against Verticillium albo-atrum by Almar blue assay. The essentials:
(§1)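 Plant pathogen strains from CGMCC, maintained on potato dextrose agar; inocula from broth cultures grown 25 °C for 48 h, final suspension 1 × 10^4 hyphae/mL. Samples from 10 mg/mL DMSO stock, serially diluted, in triplicate, with alamar blue indicator; incubated 28 °C for 48 h, fluorescence read at Ex/Em 544/590 nm. Inhibition rate plotted against concentration to give IC50 and MIC; NCCLS-based method.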

The subject of a further assay is Fusarium graminearum. Briefly: Antifungal activity against Gibberella zeae by Almar blue assay. The gist of the method: as §1
Another assay relates to Fusarium culmorum. Briefly: Antifungal activity against Fusarium culmorum by Almar blue assay. The essentials: as §1

Take `COc1c(Cl)c(C)c(Cl)c2c1[C@H]1c3c(C=O)c(O)cc(O)c3C[C@@H]1C(C)(C)O2` (racemic) [PESTALACHLORIDE C]: the IC50 in the assay with Verticillium albo-atrum, in the assay on Fusarium graminearum and with Fusarium culmorum was greater than 118 µM throughout. Moreover, the MIC against Verticillium albo-atrum, with Fusarium graminearum and against Fusarium culmorum was greater than 237 µM in each case.

Take `COc1c(Cl)c(C)c(Cl)c(O)c1C1NC(=O)c2c(O)cc(O)c(CC=C(C)C)c21` (racemic) [PESTALACHLORIDE A]: the half-maximal inhibitory concentration (IC50) in the assay with Verticillium albo-atrum was 58.3 µM; with Fusarium graminearum it was 54.4 µM; in the assay with Fusarium culmorum, 0.89 µM. Also, the figures for the MIC in the assay with Verticillium albo-atrum, in the assay on Fusarium graminearum and in the assay on Fusarium culmorum were 114 µM (≈ 50.1 µg/mL), 114 µM (≈ 50.1 µg/mL) and 7.2 µM (≈ 3.16 µg/mL), respectively.

In the case of `CC(C)=CCc1c(O)cc(O)c2c1C(=O)c1c(O)c(Cl)c(C)c(Cl)c1OC2` [PESTALACHLORIDE B], the results for the IC50 in the assay with Verticillium albo-atrum, in the assay on Fusarium graminearum and in the assay with Fusarium culmorum were 7.9 µM, 1.1 µM and 4.7 µM, respectively. Further, the minimal inhibitory concentration (MIC) was determined as 12.2 µM (≈ 4.99 µg/mL) with Verticillium albo-atrum, 12.2 µM (≈ 4.99 µg/mL) against Fusarium graminearum and 49 µM (≈ 20.1 µg/mL) in the assay with Fusarium culmorum.
